This assay addresses Muscarinic acetylcholine receptor M3 (Homo sapiens) (UniProt P20309). Kind of assay: human M3 receptor potentiation, selectivity assay for M5 PAM project, CHO cells (AID 651922). Summed up:
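System: human M3-expressing CHO-K1 cells / Measure: % of maximal acetylcholine response / Reagent: acetylcholine at submaximal EC20 concentration / Detection: Fluo-4 fluorescence calcium mobilization measurement / Incubation: compound pre-incubation 1.5 min, acetylcholine stimulation 50 s, read at 25 °C / Medium: HEPES- and probenecid-supplemented HBSS, pH 7.4 / Doses: final DMSO 0.3% in assay wells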

Calls of active or inactive are those of the source. The rule behind the calls is not given here.

Chain of Muscarinic acetylcholine receptor M3 (Homo sapiens) (P20309 whole entry, looked up): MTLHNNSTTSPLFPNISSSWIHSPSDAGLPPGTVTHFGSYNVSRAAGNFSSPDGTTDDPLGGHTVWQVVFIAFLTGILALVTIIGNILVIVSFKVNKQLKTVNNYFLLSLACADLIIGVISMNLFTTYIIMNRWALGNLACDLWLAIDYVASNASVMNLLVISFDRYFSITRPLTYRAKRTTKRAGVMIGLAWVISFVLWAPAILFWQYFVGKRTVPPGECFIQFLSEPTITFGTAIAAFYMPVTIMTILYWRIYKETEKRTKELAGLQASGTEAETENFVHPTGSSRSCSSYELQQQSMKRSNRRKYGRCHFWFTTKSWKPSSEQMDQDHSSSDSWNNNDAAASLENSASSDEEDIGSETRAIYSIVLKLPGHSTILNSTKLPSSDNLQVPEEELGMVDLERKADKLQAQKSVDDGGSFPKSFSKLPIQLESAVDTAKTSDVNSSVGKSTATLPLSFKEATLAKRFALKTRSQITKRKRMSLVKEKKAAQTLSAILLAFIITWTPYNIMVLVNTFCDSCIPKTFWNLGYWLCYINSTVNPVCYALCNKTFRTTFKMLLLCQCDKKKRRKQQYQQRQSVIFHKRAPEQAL

As to `O=C1C(=O)N(CCOc2ccccc2)c2ccc(OC(F)(F)F)cc21`, the outcome was inactive.

These data come from PubChem BioAssay AID651922 (Vanderbilt Specialized Chemistry Center, 2012).
